Results from ChEMBL document CHEMBL5058577, “EUbOPEN Chemogenomics Library 2 (Multiplex)” (2022).

Test system: HEK-293T
Assay: Multiplex assay against HEK293T
Format: toxicity, cell-based
Details: human
Method in brief: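 Compound was added to live cells that had been stained at seeding with Hoechst33342, BioTracker Green Microtubule Cytoskeleton Dye, MitoTracker Red and Annexin V Alexa Fluor 680, and imaging followed on a CQ1 microscope at 37°C and 5% CO2. CellPathfinder machine-learning gating divided cells into Hoechst high-intensity objects or normal cells, normal cells into healthy, pyknosed or fragmented nuclei, and pyknosed cells into mitotic or apoptotic. Tubulin, mitochondrial-mass and membrane-permeability phenotypes are per cents of healthy-nucleus cells.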

[1] = 12 h, 1 µM, compound concentration 1 uM, replicate 1
[2] = 12 h, 1 µM, compound concentration 1 uM, replicate 2
[3] = 12 h, 10 µM, compound concentration 10 uM, replicate 1
[4] = 12 h, 10 µM, compound concentration 10 uM, replicate 2
[5] = 24 h, 1 µM, compound concentration 1 uM, replicate 1
[6] = 24 h, 1 µM, compound concentration 1 uM, replicate 2
[7] = 24 h, 10 µM, compound concentration 10 uM, replicate 1
[8] = 24 h, 10 µM, compound concentration 10 uM, replicate 2
[9] = 48 h, 1 µM, compound concentration 1 uM, replicate 1
[10] = 48 h, 1 µM, compound concentration 1 uM, replicate 2
[11] = 48 h, 10 µM, compound concentration 10 uM, replicate 1
[12] = 48 h, 10 µM, compound concentration 10 uM, replicate 2

Q: Which results are given for `O=C(NCCN1CCC(n2c(=O)[nH]c3cc(Cl)ccc32)CC1)c1ccc(F)cc1` [HALOPEMIDE]?
A: Population Apoptotic (%) [1]: 46%; Population Fragmented Nuclei (%) [1]: 5%; Population Healthy Nuclei (%) [1]: 81%; Population Hoechst High Intensity Objects (%) [1]: 7%; Population Membrane Permeable-Phenotype (%) [1]: 0%; Population Mitochondria Different-Phenotype (%) [1]: 54%; Population Mitotic Cells (%) [1]: 53%; Population Normal (%) [1]: 92%; Population Pyknosed Nuclei (%) [1]: 13%; Population Tubulin-Different-Phenotype (%) [1]: 42%; Total Cell Count [1]: 334; Population Apoptotic (%) [2]: 43%; Population Healthy Nuclei (%) [2]: 79%; Population Hoechst High Intensity Objects (%) [2]: 10%; Population Mitochondria Different-Phenotype (%) [2]: 62%; Population Mitotic Cells (%) [2]: 56%; Population Normal (%) [2]: 89%; Population Pyknosed Nuclei (%) [2]: 15%; Population Tubulin-Different-Phenotype (%) [2]: 29%; Total Cell Count [2]: 373; Population Apoptotic (%) [3]: 39%; Population Fragmented Nuclei (%) [3]: 5%; Population Healthy Nuclei (%) [3]: 74%; Population Hoechst High Intensity Objects (%) [3]: 14%; Population Membrane Permeable-Phenotype (%) [3]: 0%; Population Mitochondria Different-Phenotype (%) [3]: 76%; Population Mitotic Cells (%) [3]: 60%; Population Normal (%) [3]: 85%; Population Pyknosed Nuclei (%) [3]: 20%; Population Tubulin-Different-Phenotype (%) [3]: 68%; Total Cell Count [3]: 460; Population Apoptotic (%) [4]: 65%; Population Fragmented Nuclei (%) [4]: 6%; Population Healthy Nuclei (%) [4]: 72%; Population Hoechst High Intensity Objects (%) [4]: 13%; Population Membrane Permeable-Phenotype (%) [4]: 1%; Population Mitochondria Different-Phenotype (%) [4]: 84%; Population Mitotic Cells (%) [4]: 34%; Population Normal (%) [4]: 86%; Population Pyknosed Nuclei (%) [4]: 21%; Population Tubulin-Different-Phenotype (%) [4]: 59%; Total Cell Count [4]: 319; Population Apoptotic (%) [5]: 40%; Population Fragmented Nuclei (%) [5]: 7%; Population Healthy Nuclei (%) [5]: 79%; Population Hoechst High Intensity Objects (%) [5]: 3%; Population Membrane Permeable-Phenotype (%) [5]: 1%; Population Mitochondria Different-Phenotype (%) [5]: 35%; Population Mitotic Cells (%) [5]: 59%; Population Normal (%) [5]: 96%; Population Pyknosed Nuclei (%) [5]: 12%; Population Tubulin-Different-Phenotype (%) [5]: 24%; Total Cell Count [5]: 471; Population Fragmented Nuclei (%) [6]: 9%; Population Hoechst High Intensity Objects (%) [6]: 6%; Population Membrane Permeable-Phenotype (%) [6]: 0%; Population Mitochondria Different-Phenotype (%) [6]: 37%; Population Normal (%) [6]: 93%; Population Pyknosed Nuclei (%) [6]: 11%; Population Tubulin-Different-Phenotype (%) [6]: 21%; Total Cell Count [6]: 508; Population Apoptotic (%) [7]: 27%; Population Fragmented Nuclei (%) [7]: 8%; Population Healthy Nuclei (%) [7]: 72%; Population Hoechst High Intensity Objects (%) [7]: 8%; Population Membrane Permeable-Phenotype (%) [7]: 1%; Population Mitochondria Different-Phenotype (%) [7]: 63%; Population Mitotic Cells (%) [7]: 72%; Population Normal (%) [7]: 91%; Population Pyknosed Nuclei (%) [7]: 19%; Population Tubulin-Different-Phenotype (%) [7]: 64%; Total Cell Count [7]: 580; Population Apoptotic (%) [8]: 64%; Population Fragmented Nuclei (%) [8]: 9%; Population Healthy Nuclei (%) [8]: 70%; Population Membrane Permeable-Phenotype (%) [8]: 0%; Population Mitochondria Different-Phenotype (%) [8]: 78%; Population Mitotic Cells (%) [8]: 35%; Population Pyknosed Nuclei (%) [8]: 20%; Population Tubulin-Different-Phenotype (%) [8]: 62%; Total Cell Count [8]: 361; Population Apoptotic (%) [9]: 30%; Population Fragmented Nuclei (%) [9]: 13%; Population Healthy Nuclei (%) [9]: 79%; Population Hoechst High Intensity Objects (%) [9]: 1%; Population Membrane Permeable-Phenotype (%) [9]: 1%; Population Mitochondria Different-Phenotype (%) [9]: 21%; Population Mitotic Cells (%) [9]: 69%; Population Normal (%) [9]: 98%; Population Pyknosed Nuclei (%) [9]: 6%; Population Tubulin-Different-Phenotype (%) [9]: 16%; Total Cell Count [9]: 841; Population Apoptotic (%) [10]: 28%; Population Hoechst High Intensity Objects (%) [10]: 3%; Population Membrane Permeable-Phenotype (%) [10]: 0%; Population Mitotic Cells (%) [10]: 71%; Population Normal (%) [10]: 96%; Population Pyknosed Nuclei (%) [10]: 7%; Population Tubulin-Different-Phenotype (%) [10]: 10%; Total Cell Count [10]: 675; Population Apoptotic (%) [11]: 37%; Population Fragmented Nuclei (%) [11]: 14%; Population Healthy Nuclei (%) [11]: 72%; Population Hoechst High Intensity Objects (%) [11]: 8%; Population Membrane Permeable-Phenotype (%) [11]: 1%; Population Mitochondria Different-Phenotype (%) [11]: 57%; Population Mitotic Cells (%) [11]: 62%; Population Normal (%) [11]: 91%; Population Pyknosed Nuclei (%) [11]: 12%; Population Tubulin-Different-Phenotype (%) [11]: 55%; Total Cell Count [11]: 706; Population Apoptotic (%) [12]: 60%; Population Healthy Nuclei (%) [12]: 74%; Population Hoechst High Intensity Objects (%) [12]: 6%; Population Mitochondria Different-Phenotype (%) [12]: 64%; Population Mitotic Cells (%) [12]: 40%; Population Normal (%) [12]: 93%; Population Pyknosed Nuclei (%) [12]: 11%; Total Cell Count [12]: 531
